Here are results for three molecules from ChEMBL document CHEMBL4014350, “Alkoxyurea-Based Histone Deacetylase Inhibitors Increase Cisplatin Potency in Chemoresistant Cancer Cell Lines” (J Med Chem, 2017).

Assay [1] has as its system CAL-27. The assay is described as follows: Potentiation of 0.5 uM cisplatin-induced cytotoxicity against human CAL27 cells assessed as decrease in cell viability measuring combination index at 500 uM preincubated for 48 hrs followed by cisplatin treatment measured after 72 hrs by MTT assay. It counts as functional. As to conditions: in the assay text read “at 500 nM” for “at 500 uM”. In short, it runs like this:
(§1)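 Cal27 and cisplatin-resistant Cal27CisR cells were preincubated with the HDAC inhibitor for 48 h, then given cisplatin in combination. Viability was read by MTT after 72 h. The combination index was computed by the Chou–Talalay method: CI > 1 is antagonism, CI = 1 is additive, and CI < 0.9 is synergism. Points with fraction affected below 0.20 were flagged.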
On the technique in general: Tetrazolium dyes change colour on reduction, which living cells bring about.

For assay [2], the target named is T1, Histone deacetylase 1/6 (Homo sapiens) (UniProt Q13547+Q9UBN7). Description: Inhibition of HDAC1/HDAC6 in human Cal27CisR cells assessed as potentiation of 5 uM cisplatin-induced cytotoxicity by measuring combination index at 500 uM preincubated for 48 hrs followed by cisplatin treatment measured after 72 hrs by MTT assay. It counts as cell-based. In short, it runs like this:
as §1

Assay [3] addresses Histone deacetylase 4 (Homo sapiens, UniProt P56524). Description: Inhibition of recombinant human N-terminal GST-tagged/C-terminal His-tagged HDAC4 expressed in insect cells using Boc-K(Ac)-AMC as substrate by fluorescence assay.
For assay [4], the target named is T1, Histone deacetylase 1/6 (Homo sapiens). The assay is described as follows: Inhibition of HDAC1/HDAC6 in human Cal27CisR cells assessed as potentiation of 1 uM cisplatin-induced cytotoxicity by measuring combination index at 500 nM preincubated for 48 hrs followed by cisplatin treatment measured after 72 hrs by MTT assay.
Assay [5] shares this target. Description: Inhibition of HDAC1/HDAC6 in human Cal27CisR cells assessed as potentiation of 20 uM cisplatin-induced cytotoxicity by measuring combination index at 500 nM preincubated for 48 hrs followed by cisplatin treatment measured after 72 hrs by MTT assay.
Assay [6] has as its system A2780cisR. Description: Antiproliferative activity against human A2780cisR cells measured after 72 hrs by MTT assay. It counts as functional, cell-based.
The subject of assay [7] is CAL-27. The assay is described as follows: Potentiation of 2 uM cisplatin-induced cytotoxicity against human CAL27 cells assessed as decrease in cell viability by measuring combination index at 700 uM preincubated for 48 hrs followed by cisplatin treatment measured after 72 hrs by MTT assay. It counts as functional. As to conditions: in the assay text read “at 700 nM” for “at 700 uM”. The procedure, abridged: (§2)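 HDAC inhibitor was added 48 h before cisplatin, then cells were exposed to cisplatin for 72 h and viability was read by MTT assay. Combination index was computed by the Chou–Talalay method: CI > 1 is antagonism, CI = 1 additive, CI < 0.9 synergism. Points with fraction affected below 0.20 were flagged.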

Assay [8] can be described thus: Antiproliferative activity against human Med8A cells after 72 hrs by Celltiter-Glo assay. In kind it is functional, cell-based.
Assay [9] concerns the target T1, Histone deacetylase 1/6 (Homo sapiens). The assay is described as follows: Inhibition of HDAC1/HDAC6 in human Cal27CisR cells assessed as potentiation of 1 uM cisplatin-induced cytotoxicity by measuring combination index at 700 uM preincubated for 48 hrs followed by cisplatin treatment measured after 72 hrs by MTT assay. It counts as cell-based. The procedure, abridged:
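Cal27CisR cells preincubated 48 h with the HDAC inhibitor, then exposed to cisplatin for 72 h. Viability read by MTT. Combination index calculated by the Chou–Talalay method: CI > 1 antagonism, CI = 1 additive, CI < 0.9 synergism. Points with fraction affected below 0.20 are flagged. Values are the mean of three experiments.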

Assay [10] shares this target. Description: Inhibition of HDAC1/HDAC6 in human Cal27CisR cells assessed as potentiation of 3.16 uM cisplatin-induced cytotoxicity by measuring combination index at 800 nM preincubated for 48 hrs followed by cisplatin treatment measured after 72 hrs by MTT assay.
Assay [11] relates to CAL-27. Description: Potentiation of 1 uM cisplatin-induced cytotoxicity against human CAL27 cells assessed as decrease in cell viability by measuring combination index at 800 uM preincubated for 48 hrs followed by cisplatin treatment measured after 72 hrs by MTT assay. In kind it is functional. In short, it runs like this:
as §2

Assay [12] has as its target T1, Histone deacetylase 1/6 (Homo sapiens). The assay is described as follows: Inhibition of HDAC1/HDAC6 in human Cal27CisR cells assessed as potentiation of 5 uM cisplatin-induced cytotoxicity by measuring combination index at 600 uM preincubated for 48 hrs followed by cisplatin treatment measured after 72 hrs by MTT assay. It counts as cell-based. The procedure, abridged:
as §1

For assay [13], the system named is CAL-27. Description: Potentiation of 2 uM cisplatin-induced cytotoxicity against human CAL27 cells assessed as decrease in cell viability by measuring combination index at 500 uM preincubated for 48 hrs followed by cisplatin treatment measured after 72 hrs by MTT assay. In kind it is functional. As to conditions: in the assay text read “at 500 nM” for “at 500 uM”. The procedure, abridged: as §2

Assay [14] concerns CAL-27. The assay is described as follows: Potentiation of 0.5 uM cisplatin-induced cytotoxicity against human CAL27 cells assessed as decrease in cell viability measuring combination index at 600 uM preincubated for 48 hrs followed by cisplatin treatment measured after 72 hrs by MTT assay. In kind it is functional. As to conditions: in the assay text read “at 600 nM” for “at 600 uM”. In short, it runs like this:
as §1

For assay [15], the system named is CAL-27. Description: Potentiation of 5 uM cisplatin-induced cytotoxicity against human CAL27 cells assessed as decrease in cell viability by measuring combination index at 700 uM preincubated for 48 hrs followed by cisplatin treatment measured after 72 hrs by MTT assay. In kind it is functional. As to conditions: in the assay text read “at 700 nM” for “at 700 uM”. In short, it runs like this:
as §2

Assay [16] has as its system CAL-27. The assay is described as follows: Potentiation of 1 uM cisplatin-induced cytotoxicity against human CAL27 cells assessed as decrease in cell viability by measuring combination index at 700 uM preincubated for 48 hrs followed by cisplatin treatment measured after 72 hrs by MTT assay. In kind it is functional. In short, it runs like this:
as §2

In assay [17] the target is T1, Histone deacetylase 1/6 (Homo sapiens). The assay is described as follows: Inhibition of HDAC1/HDAC6 in human Cal27CisR cells assessed as potentiation of 10 uM cisplatin-induced cytotoxicity by measuring combination index at 600 nM preincubated for 48 hrs followed by cisplatin treatment measured after 72 hrs by MTT assay.
Assay [18] concerns CAL-27. Description: Potentiation of 0.316 uM cisplatin-induced cytotoxicity against human CAL27 cells assessed as decrease in cell viability by measuring combination index at 800 uM preincubated for 48 hrs followed by cisplatin treatment measured after 72 hrs by MTT assay. As to conditions: in the assay text read “at 800 nM” for “at 800 uM”. In kind it is functional. In short, it runs like this:
as §1

Assay [19] has as its system CAL-27. Description: Potentiation of 0.5 uM cisplatin-induced cytotoxicity against human CAL27 cells assessed as decrease in cell viability measuring combination index at 700 uM preincubated for 48 hrs followed by cisplatin treatment measured after 72 hrs by MTT assay. As to conditions: in the assay text read “at 700 nM” for “at 700 uM”. In kind it is functional. The procedure, abridged:
as §1

Assay [20] is described as follows: Inhibition of HDAC in human CAL27 cells using Boc-Lys(epsilon-Ac)-AMC as substrate preincubated for 18 hrs followed by substrate addition measured after 3 hrs by fluorescence assay. In kind it is cell-based. As to conditions: CAL-27.
Assay [21] concerns the target T1, Histone deacetylase 1/6 (Homo sapiens). Description: Inhibition of HDAC1/HDAC6 in human Cal27CisR cells assessed as potentiation of 3.16 uM cisplatin-induced cytotoxicity by measuring combination index at 700 nM preincubated for 48 hrs followed by cisplatin treatment measured after 72 hrs by MTT assay.
The test system of assay [22] is A2780. The assay is described as follows: Antiproliferative activity against human A2780 cells measured after 72 hrs by MTT assay. In kind it is functional, cell-based. As to conditions: A2780, 72 h.

The structures appear in SMILES notation. A value given as a limit tells only on which side of the number the result lay.

T1 sequence (Q13547 whole entry, looked up): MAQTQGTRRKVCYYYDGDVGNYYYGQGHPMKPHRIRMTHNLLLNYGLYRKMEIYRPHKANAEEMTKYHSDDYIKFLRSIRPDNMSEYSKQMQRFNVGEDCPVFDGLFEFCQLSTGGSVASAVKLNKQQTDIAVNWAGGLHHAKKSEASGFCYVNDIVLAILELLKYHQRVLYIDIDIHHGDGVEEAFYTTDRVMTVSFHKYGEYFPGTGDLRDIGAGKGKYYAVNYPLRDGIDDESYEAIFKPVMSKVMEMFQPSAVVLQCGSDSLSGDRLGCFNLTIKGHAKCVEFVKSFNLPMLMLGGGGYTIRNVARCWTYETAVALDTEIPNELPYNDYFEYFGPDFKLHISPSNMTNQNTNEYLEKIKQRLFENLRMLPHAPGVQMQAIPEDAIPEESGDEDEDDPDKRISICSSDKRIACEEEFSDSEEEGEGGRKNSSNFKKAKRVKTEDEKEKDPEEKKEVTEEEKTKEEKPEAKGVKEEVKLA
T1 sequence (Q9UBN7 whole entry, looked up): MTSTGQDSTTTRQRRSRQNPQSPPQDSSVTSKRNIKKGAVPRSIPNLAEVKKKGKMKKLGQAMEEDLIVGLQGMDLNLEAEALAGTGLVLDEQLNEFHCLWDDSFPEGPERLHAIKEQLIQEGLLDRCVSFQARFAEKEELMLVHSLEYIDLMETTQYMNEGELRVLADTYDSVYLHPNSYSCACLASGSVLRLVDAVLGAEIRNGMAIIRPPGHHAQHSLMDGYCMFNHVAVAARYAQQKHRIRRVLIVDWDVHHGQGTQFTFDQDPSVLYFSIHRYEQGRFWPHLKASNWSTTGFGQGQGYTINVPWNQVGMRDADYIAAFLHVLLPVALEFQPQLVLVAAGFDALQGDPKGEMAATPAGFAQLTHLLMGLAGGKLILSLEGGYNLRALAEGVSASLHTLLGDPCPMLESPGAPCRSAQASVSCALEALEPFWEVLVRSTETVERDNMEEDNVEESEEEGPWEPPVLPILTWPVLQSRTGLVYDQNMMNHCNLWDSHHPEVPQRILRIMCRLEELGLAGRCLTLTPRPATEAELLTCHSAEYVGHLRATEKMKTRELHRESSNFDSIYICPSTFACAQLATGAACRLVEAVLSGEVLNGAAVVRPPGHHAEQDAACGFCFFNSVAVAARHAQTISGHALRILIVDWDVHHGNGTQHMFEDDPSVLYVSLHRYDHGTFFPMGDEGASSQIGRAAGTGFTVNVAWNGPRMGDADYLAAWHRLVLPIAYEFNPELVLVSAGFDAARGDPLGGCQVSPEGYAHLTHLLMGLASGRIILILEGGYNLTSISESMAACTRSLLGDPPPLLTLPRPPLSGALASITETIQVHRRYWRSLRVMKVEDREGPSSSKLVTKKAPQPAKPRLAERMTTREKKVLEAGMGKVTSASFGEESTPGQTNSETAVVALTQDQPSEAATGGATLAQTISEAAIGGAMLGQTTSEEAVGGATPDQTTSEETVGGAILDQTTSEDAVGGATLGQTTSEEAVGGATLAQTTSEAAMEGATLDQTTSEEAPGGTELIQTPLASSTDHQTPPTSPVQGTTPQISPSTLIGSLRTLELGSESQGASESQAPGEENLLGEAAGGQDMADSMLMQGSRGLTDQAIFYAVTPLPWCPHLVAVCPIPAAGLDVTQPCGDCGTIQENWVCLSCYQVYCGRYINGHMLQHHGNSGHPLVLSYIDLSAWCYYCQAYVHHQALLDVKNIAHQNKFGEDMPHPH
Sequence of Histone deacetylase 4 (P56524 whole entry): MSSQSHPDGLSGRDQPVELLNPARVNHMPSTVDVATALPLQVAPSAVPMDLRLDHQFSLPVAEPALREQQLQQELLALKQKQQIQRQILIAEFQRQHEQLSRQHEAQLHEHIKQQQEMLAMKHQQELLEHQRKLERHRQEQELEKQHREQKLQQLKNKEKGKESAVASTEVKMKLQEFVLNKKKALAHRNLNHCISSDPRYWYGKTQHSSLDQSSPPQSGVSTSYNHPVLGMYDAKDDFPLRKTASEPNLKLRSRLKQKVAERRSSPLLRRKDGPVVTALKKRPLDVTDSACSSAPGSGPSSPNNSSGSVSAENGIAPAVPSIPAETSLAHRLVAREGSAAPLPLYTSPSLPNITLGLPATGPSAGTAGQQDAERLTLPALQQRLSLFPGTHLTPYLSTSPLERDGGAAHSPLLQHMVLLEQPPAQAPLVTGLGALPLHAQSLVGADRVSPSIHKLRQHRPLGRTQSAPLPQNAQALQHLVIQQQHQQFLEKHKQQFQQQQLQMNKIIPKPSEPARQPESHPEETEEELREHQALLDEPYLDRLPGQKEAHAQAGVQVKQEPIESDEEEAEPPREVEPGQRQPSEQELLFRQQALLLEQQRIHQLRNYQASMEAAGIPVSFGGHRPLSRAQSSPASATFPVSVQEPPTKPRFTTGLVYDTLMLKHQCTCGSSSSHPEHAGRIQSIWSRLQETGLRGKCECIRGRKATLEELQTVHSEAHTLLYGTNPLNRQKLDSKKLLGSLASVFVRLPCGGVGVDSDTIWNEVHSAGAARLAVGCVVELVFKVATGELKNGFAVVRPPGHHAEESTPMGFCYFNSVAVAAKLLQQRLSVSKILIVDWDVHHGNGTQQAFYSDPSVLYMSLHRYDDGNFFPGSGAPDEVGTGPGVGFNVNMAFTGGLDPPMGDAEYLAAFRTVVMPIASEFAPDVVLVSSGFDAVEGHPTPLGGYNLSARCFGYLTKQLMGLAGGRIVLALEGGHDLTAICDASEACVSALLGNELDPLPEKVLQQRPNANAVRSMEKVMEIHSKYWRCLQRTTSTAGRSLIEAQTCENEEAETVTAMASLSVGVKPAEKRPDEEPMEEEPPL

Turning to `COc1cc(NC(=O)NOCCCCCC(=O)NO)c2nccc(C)c2c1`, the CI in [1] is 0.49; in assay [2] it was 0.28; in assay [4], below 0.2; in assay [5], 0.26; in [7], 0.36; in assay [9], below 0.2. The CI in assay [10] was found to be 0.26; in assay [11] it was 0.41; in assay [12], 0.25; in assay [13], 0.27; in assay [14] it was 0.58; in assay [15], 0.41. Further, the CI stood at 0.43 in assay [16]; 0.2 in assay [17]; 0.56 in assay [18]; 0.57 in [19]; 0.28 in assay [21]. The IC50 (usually the concentration needed to halve the response being measured) in assay [3] was above 10000 nM; in assay [6], 300 nM; in assay [8] it was 600 nM; in assay [20], 600 nM; in [22], 1100 nM.
As to `COc1cc(NC(=O)NOCCCCCC(=O)NO)c2nc(OC)cc(C)c2c1`, the CI in assay [1] is 0.66; in assay [2] it was 0.19; in assay [4], 0.56; in assay [5] it was 0.2; in [7] it was 0.6; in [9], below 0.2. For the same molecule, the CI in assay [10] stood at 0.29; in assay [11], 0.69; in assay [12] it was 0.2; in assay [13], 0.42; in assay [14], 0.66; in [15], 0.64. The CI was 0.61 in assay [16]; 0.17 in assay [17]; 0.84 in assay [18]; 0.7 in assay [19]; 0.28 in assay [21]. Moreover, the IC50 is above 10000 nM in assay [3]; 400 nM in [6]; 590 nM in assay [8]; 500 nM in assay [20]; 800 nM in [22].
On to `COc1cc(NC(=O)NOCCCCCC(=O)NO)c2ncccc2c1`, for which the CI in assay [1] was 0.87; in [2], 0.96; in assay [4], below 0.2; in assay [5], 0.35; in assay [7] it was 0.43; in [9], below 0.2. Also, the CI in assay [10] is 0.51; in assay [11], 0.56; in assay [12] it was 0.6; in assay [13], 0.49; in [14], 0.77; in assay [15], 0.32. Moreover, the CI in assay [16] is 0.63; in assay [17], 0.36; in assay [18] it was below 0.2; in assay [19] it was 0.97; in assay [21], 0.56. Moreover, the IC50 was above 10000 nM in assay [3]; 400 nM in [6]; 1210 nM in assay [8]; 900 nM in assay [20]; 1200 nM in assay [22].
